This is one part of a sample in which hits are shown more often than they occur.
T cruzi growth-1 = inhibitors of T. cruzi proliferation; T. cruzi beta-gal in NIH3T3, GalScreen luminescence, 90 h; inhibition, % at 8.34 µM; hit rate 5.9% among 77,000; AID 624255;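 active = mean inhibition above about 93%, with at least 55% of replicates each passing it, limit read from the data, passing the limit was not always enough; inconclusive = only one of those two conditions holds; inactive = neither condition holds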
IDH1 mut inh = IDH1 R132H (human) inhibition. O75874. IDH1 R132H reductase, diaphorase/resazurin fluorescence, 60 min. inhibition, % at 10 µM. hit rate 0.18% among 70,000. AID 624101; in the data active = inhibition above about 34%; inconclusive = no clear call, values can overlap the other calls; inactive = below about 11%;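 note: 0% = DMSO and 100% = no enzyme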
GASC1 inh = blocks human GASC-1 (KDM4C) demethylase activity. Q9H3R0. hit rate 0.15% among 96,000. GST-KDM4C 2-372, H3K9me3 peptide, LANCE TR-FRET. AID 720574. inhibition, % at 12.5 µM;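 active = mean replicate inhibition above about 25%, with at least 55% of replicates also reaching it, limit read from the data, passing the limit was not always enough; inconclusive = only one of those two conditions met; inactive = neither condition met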
Target sequence (Q9H3R0 2-372 limits assumed): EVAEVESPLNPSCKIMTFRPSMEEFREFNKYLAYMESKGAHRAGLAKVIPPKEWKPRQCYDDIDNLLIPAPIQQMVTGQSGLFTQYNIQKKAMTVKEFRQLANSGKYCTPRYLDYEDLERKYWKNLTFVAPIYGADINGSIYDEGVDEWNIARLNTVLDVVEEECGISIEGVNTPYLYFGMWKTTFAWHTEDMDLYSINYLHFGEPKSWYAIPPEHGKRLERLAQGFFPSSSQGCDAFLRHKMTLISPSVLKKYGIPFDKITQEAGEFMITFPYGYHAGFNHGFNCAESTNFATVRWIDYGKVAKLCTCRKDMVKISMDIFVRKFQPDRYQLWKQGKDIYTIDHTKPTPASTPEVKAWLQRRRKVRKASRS
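System: N-terminal GST-fused human GASC-1 (KDM4C) fragment, residues 2-372 / Amount: 10 nM GST-KDM4C in enzyme reaction / Also added: H3K9me3 peptide with Fe(II)/2OG / Times: 30 min demethylation and 1 h detection at room temperature / Signal: LANCE TR-FRET / Read-out basis: Fall in 671/618 emission ratio as inhibition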
T cruzi growth-2 = Trypanosoma cruzi proliferation inhibition; shares compounds with T cruzi growth-1; T. cruzi beta-gal in NIH3T3, GalScreen luminescence, 90 h; inhibition, % at 8.35 µM; hit rate 72% among 5,600;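 active = mean replicate inhibition above about 95% and at least 55% of replicates individually reaching it, limit read from the data; inconclusive = only one of the two criteria is met; inactive = neither criterion is met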
T cruzi growth-3 = Trypanosoma cruzi proliferation inhibition; shares compounds with T cruzi growth-1; T. cruzi beta-gal in NIH3T3, GalScreen luminescence, 90 h; inhibition, % at 2.09 µM; hit rate 21% among 5,600; AID 651740;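 active = mean inhibition above about 95%, with at least 55% of replicates also reaching it, limit read from the data; inconclusive = meets just one of the two conditions; inactive = meets neither condition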;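 note: plate controls were neutral control median for no effect and positive control median for full effect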
3T3 cytotox = kills mouse NIH/3T3 fibroblasts; cytotoxicity (signal decrease), % at 8.35 µM; NIH/3T3 viability, CellTiter-Glo ATP luminescence, 90 h; AID 651742; shares compounds with T cruzi growth-1; hit rate 14% among 5,600;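 active = mean signal decrease across replicates above about 35% based on untreated-well scatter, with enough replicates individually passing, limit read from the data; inconclusive = no rule stated though some were filed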;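 note: 0% = median of neutral control wells and 100% = median of positive control wells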
NIH3T3 tox 2 = kills mouse NIH/3T3 fibroblasts. inhibition, % at 24.9 µM. AID 651744. hit rate 56% among 5,600. NIH/3T3 viability, CellTiter-Glo ATP luminescence, 90 h. shares compounds with T cruzi growth-1;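 active = mean loss of cell viability signal at or above a set limit, and enough replicates individually reaching it; inconclusive = meets only the mean limit or only the replicate share; inactive = meets neither condition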;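 note: 0% = median of neutral control wells and 100% = median of positive control wells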
* = called active by the depositor; ? = inconclusive; / = not tested or not shown.

SMILES | T cruzi growth-1 | IDH1 mut inh | GASC1 inh | T cruzi growth-2 | T cruzi growth-3 | 3T3 cytotox | NIH3T3 tox 2
CC(=O)O[C@@H]1c2c(ccc3ccc(=O)oc23)OC(C)(C)[C@@H]1OC(=O)C=C(C)C | / | 0 | / | / | / | / | /
Cc1ccc(NC(=O)CSc2nnc(C)n2-c2ccccc2)cc1C | / | 0 | / | / | / | / | /
C[C@@H]1CCCCO[C@H](CN(C)C(=O)Nc2ccc(C(F)(F)F)cc2)[C@@H](C)CN([C@@H](C)CO)C(=O)c2cc(NC(=O)Nc3ccc(C(F)(F)F)cc3)ccc2O1 | 112* | -2 | -1 | 108* | 115* | 2 | ?
COc1ccc(CN(C)C[C@H]2OCCCC[C@H](C)Oc3ccc(NC(=O)C4CCCCC4)cc3C(=O)N([C@@H](C)CO)C[C@@H]2C)cc1 | 104* | -1 | 2 | 107* | 46 | -18 | 69*
CCCN(C)C[C@@H]1Oc2cc(C#CCC(C)C)ccc2S(=O)(=O)N([C@@H](C)CO)C[C@@H]1C | 108* | -1 | 0 | 110* | 110* | 14 | 104*
Cc1cccc(-c2ccc([C@@H]3[C@@H](CO)N4CCCCN(C(=O)c5cccnc5)C[C@H]34)cc2)c1 | ? | / | 1 | 56 | -12 | 11 | 30*
CNC(=O)CN(C#N)c1nc(C)cc(C)n1 | / | 0 | / | / | / | / | /
CN(C)CC#Cc1ccc([C@@H]2[C@@H](CO)N3CCCCN(C(=O)Nc4ccc(F)cc4)C[C@@H]23)cc1 | ? | / | 4 | 106* | 82 | 2 | ?
COCC1OC(OC(C)(C)C2CCC3(C)C=C(C4CCC5C4(C)CC(O)C4OC(C(C)(C)OC6OC(CO)C(O)C(O)C6NC(C)=O)CCC45C)CCC3O2)C(NC(C)=O)C(O)C1O (configuration not stated) | / | 0 | / | / | / | / | /
NCCCN(Cc1ccco1)C1CCCC1 | / | 1 | / | / | / | / | /
CCCN(C)C[C@@H]1Oc2cc(C#Cc3ccc(F)cc3)ccc2S(=O)(=O)N([C@@H](C)CO)C[C@@H]1C | 85* | 0 | 3 | 109* | ? | ? | 106*
C/C=C/c1ccc2c(c1)O[C@@H](CN(C)C(=O)Nc1ccc(C(F)(F)F)cc1)[C@H](C)CN([C@H](C)CO)S2(=O)=O | 112* | 3 | 0 | 94 | 103* | 43* | 55*
COCC(=O)N1CCCCN2[C@@H](CO)[C@H](c3ccc(-c4ccccc4)cc3)[C@@H]2C1 | 89 | / | 0 | / | / | / | /
CN(C)CC(=O)N1CCCCN2[C@H](C1)[C@@H](c1ccc(/C=C/c3ccccc3)cc1)[C@@H]2CO | -46 | / | 1 | / | / | / | /
OC(CNCc1ccccc1)Cn1c2ccccc2c2ccccc21 (configuration not stated) | / | 0 | / | / | / | / | /
COc1ccc(S(=O)(=O)N(C)C[C@@H]2Oc3cc(C#CC4CC4)ccc3S(=O)(=O)N([C@@H](C)CO)C[C@@H]2C)cc1 | 110* | / | 0 | 104* | 101* | -19 | 27*
COc1ccccc1C#Cc1ccc2c(c1)O[C@@H](CN(C)Cc1cncnc1)[C@@H](C)CN([C@@H](C)CO)S2(=O)=O | 67 | -20 | -2 | / | / | / | /
CCC(=O)NC(c1ccccc1OC)c1c(O)ccc2ccccc12 (configuration not stated) | / | 3 | / | / | / | / | /
CN(C)CC#Cc1ccc([C@@H]2[C@H](CO)N3CCCCN(C(=O)Nc4cc(F)ccc4F)C[C@@H]23)cc1 | ? | / | 4 | 93 | 73 | 9 | 98*
CN(C)C(=O)c1cccc(-c2ccc3c(c2)[C@@H]2[C@@H](CCN2C(=O)c2cnccn2)[C@H](CO)N3)c1 | 105* | / | 0 | 97* | 62 | -22 | -14
CC(C)CC#Cc1ccc([C@H]2[C@@H](CO)N3CCCCN(C(=O)Nc4ccccc4)C[C@H]23)cc1 | 37 | / | -1 | / | / | / | /
CCCC#Cc1ccc2c(c1)O[C@H](CN(C)C(=O)CC1CC1)[C@@H](C)CN([C@H](C)CO)S2(=O)=O | 101* | 0 | 2 | 108* | 48 | 4 | 20
O=C(C[C@H]1CC[C@H]2[C@@H](COC[C@H](O)CN2S(=O)(=O)c2ccc(Cl)cc2)O1)N[C@H]1CCN(Cc2ccccc2)C1 | 92 | / | 1 | / | / | / | /
COC(=O)c1ccccc1NC(=O)c1cc(-c2ccccn2)nc2c(C)c(Cl)ccc12 | / | 0 | / | / | / | / | /
N#C[C@H]1[C@H](c2ccc(-c3cncnc3)cc2)[C@@H](CO)N1C(=O)Cc1ccccc1 | 2 | / | 3 | / | / | / | /
SMILES | T cruzi growth-1 | IDH1 mut inh | GASC1 inh | T cruzi growth-2 | T cruzi growth-3 | 3T3 cytotox | NIH3T3 tox 2
CC(C)NC(=O)N1[C@H](C#N)[C@H](c2ccc(C#CC3CCCC3)cc2)[C@H]1CO | 102* | / | 0 | 103* | 101* | -9 | 4
Cc1ccc(S(=O)(=O)Nc2ccc3c(c2)C(=O)N([C@@H](C)CO)C[C@H](C)[C@H](CN(C)C(=O)NC2CCCCC2)OCCCC[C@H](C)O3)cc1 | 78 | -2 | -3 | / | / | / | /
COc1cccc(NC(=O)N(C)C[C@H]2Oc3ncc(C#Cc4ccc(F)cc4)cc3C(=O)N([C@@H](C)CO)C[C@@H]2C)c1 | 121* | / | -4 | 106* | 100* | 23 | 38*
O=C(CN1CCCCC1)Nc1nonc1NC(=O)CN1CCCCC1 | / | 0 | / | / | / | / | /
CCCc1cc(=O)[nH]c(SCC(=O)Nc2cc(C)cc(C)c2)n1 | / | 1 | / | / | / | / | /
COc1ccc(NC(=O)N(C)C[C@H]2Oc3ccc(NC(=O)CCC(F)(F)F)cc3C(=O)N([C@H](C)CO)C[C@H]2C)cc1 | -7 | -1 | -1 | / | / | / | /
C[C@H]1CN([C@@H](C)CO)C(=O)c2cccc(NC(=O)Nc3ccccc3)c2O[C@@H]1CN(C)Cc1ccc(Oc2ccccc2)cc1 | 81 | 1 | / | / | / | / | /
COc1ccc(CN(C)C[C@@H]2OCCCC[C@@H](C)Oc3ccc(NC(=O)Nc4ccccc4)cc3C(=O)N([C@H](C)CO)C[C@H]2C)cc1 | 110* | / | -2 | ? | 91 | 28 | 104*
C[C@@H]1CN([C@@H](C)CO)C(=O)c2cc(/C=C/c3ccccc3)cnc2O[C@@H]1CN(C)C(=O)Nc1ccccc1F | 109* | 2 | 0 | 89 | 36 | 14 | 24*
C[C@H](CO)N1C[C@H](C)[C@@H](CN(C)Cc2ccc(C(=O)Nc3ccccc3N)cc2)Oc2c(NC(=O)c3ccncc3)cccc2C1=O | ? | / | -1 | 102* | 88 | 18 | 25*
C[C@H]1CN([C@@H](C)CO)S(=O)(=O)c2ccc(C3=CCCC3)cc2O[C@@H]1CN(C)Cc1cncnc1 | 54 | / | 3 | / | / | / | /
